Drawing on ChEMBL document CHEMBL1795264, “Deglycobleomycin A6 analogues modified in the methylvalerate moiety” (Bioorg Med Chem, 2011), this text covers Activity for 12 compounds.

Calls of active or inactive are those of the source. The calls are words filed in the database; no cut-off is given here.

In experiment [1] the test system is Nucleic Acid. Description: Induction of Escherichia coli supercoiled pBR322 DNA cleavage assessed as formation of nicked DNA using bromophenol blue at 1 to 4 uM after 30 mins by agarose gel electrophoresis analysis in presence of equimolar Fe2+. The experiment is classed as nucleic-acid assay.
Experiment [2] relates to Nucleic Acid. Description: Induction of Escherichia coli supercoiled pBR322 DNA cleavage assessed as formation of linear form of DNA using bromophenol blue at 4 uM after 30 mins by agarose gel electrophoresis analysis in presence of equimolar Fe2+. The experiment is classed as nucleic-acid assay.
Experiment [3] deals with Nucleic Acid. Briefly: Induction of Escherichia coli [5'-32P]-end labeled 158-base pair of pBR322 DNA cleavage at G12 site using bromophenol blue and xylene cyanol FF at 1 to 10 uM after 30 mins by phosphorimager analysis in presence of equimolar Fe2+. The experiment is classed as nucleic-acid assay. The method, boiled down: (§1)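 158-bp pBR322 restriction fragment (HindIII cut, dephosphorylated, 5'-32P-labelled with T4 polynucleotide kinase, EcoRV cut), 30,000 cpm, treated with Fe2+ plus deglycoBLM in 50 mM Tris–HCl pH 8.0 at room temperature for 30 min. Supernatant removed under vacuum, pellet heated 90 °C 10 min in formamide loading buffer and chilled on ice before denaturing gel analysis.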

In experiment [4] the test system is Nucleic Acid. Briefly: Induction of Escherichia coli [5'-32P]-end labeled 158-base pair of pBR322 DNA cleavage at A15 site using bromophenol blue and xylene cyanol FF at 1 to 10 uM after 30 mins by phosphorimager analysis in presence of equimolar Fe2+. In kind it is nucleic-acid assay. The method, boiled down: as §1
For experiment [5], the system named is Nucleic Acid. Briefly: Induction of Escherichia coli [5'-32P]-end labeled 64-nucleotide hairpin DNA base pair of pBR322 DNA cleavage using bromophenol blue and xylene cyanol FF at 5 to 20 uM after 30 mins by phosphorimager analysis in presence of equimolar Fe2+. In kind it is nucleic-acid assay. The method, boiled down:
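64-nt hairpin DNA, 5'-32P-labelled with T4 polynucleotide kinase and purified on 16% polyacrylamide gel, 30,000 cpm, exposed to Fe2+ plus deglycoBLM in 50 mM Tris–HCl pH 8.0 at room temperature for 30 min. Dried, heated 90 °C 10 min in formamide loading buffer, then run on denaturing 16% polyacrylamide/7 M urea gel at 1800 V for 2.5 h.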

In experiment [6] the test system is Nucleic Acid. Briefly: Induction of Escherichia coli [5'-32P]-end labeled 158-base pair of pBR322 DNA cleavage using bromophenol blue and xylene cyanol FF at 1 to 10 uM after 30 mins by phosphorimager analysis in presence of equimolar Fe2+.
Experiment [7] has as its system Nucleic Acid. Briefly: Induction of Escherichia coli [5'-32P]-end labeled 158-base pair of pBR322 DNA cleavage at 5'-CG11-3' site using bromophenol blue and xylene cyanol FF at 1 to 10 uM after 30 mins by phosphorimager analysis in presence of equimolar Fe2+. In kind it is nucleic-acid assay. The method, boiled down: as §1
Experiment [8] concerns Nucleic Acid. Description: Induction of Escherichia coli [5'-32P]-end labeled 158-base pair of pBR322 DNA cleavage at 5'-CG35-3' site using bromophenol blue and xylene cyanol FF at 1 to 10 uM after 30 mins by phosphorimager analysis in presence of equimolar Fe2+. The experiment is classed as nucleic-acid assay. An outline of the steps:
as §1

Experiment [9] concerns Nucleic Acid. Description: Induction of Escherichia coli [5'-32P]-end labeled 158-base pair of pBR322 DNA cleavage at 5'-GT14-3' site using bromophenol blue and xylene cyanol FF at 1 to 10 uM after 30 mins by phosphorimager analysis in presence of equimolar Fe2+. The experiment is classed as nucleic-acid assay. An outline of the steps:
as §1

In experiment [10] the test system is Nucleic Acid. Description: Induction of Escherichia coli [5'-32P]-end labeled 158-base pair of pBR322 DNA cleavage at 5'-GT17-3' site using bromophenol blue and xylene cyanol FF at 1 to 10 uM after 30 mins by phosphorimager analysis in presence of equimolar Fe2+. The experiment is classed as nucleic-acid assay. The method, boiled down:
as §1

Experiment [11] has as its system Nucleic Acid. Description: Induction of Escherichia coli [5'-32P]-end labeled 158-base pair of pBR322 DNA cleavage at 5'-GT27-3' site using bromophenol blue and xylene cyanol FF at 1 to 10 uM after 30 mins by phosphorimager analysis in presence of equimolar Fe2+. In kind it is nucleic-acid assay. The method, boiled down:
as §1

As for `Cc1c(N)nc([C@H](CC(N)=O)NC[C@H](N)C(N)=O)nc1C(=O)N[C@@H](Cc1c[nH]cn1)C(=O)N[C@H](C)[C@@H](O)[C@H](Cc1ccccc1)C(=O)N[C@H](C(=O)NCCc1nc(-c2nc(C(=O)NCCCNCCCCNCCCN)cs2)cs1)[C@@H](C)O`, the outcome with Nucleic Acid [1], in the experiment on Nucleic Acid [2], in the experiment on Nucleic Acid [5] and in the experiment on Nucleic Acid [6] was Active. Besides, the outcome in the experiment on Nucleic Acid [3] and in the experiment on Nucleic Acid [4] was inactive.
`Cc1c(N)nc([C@H](CC(N)=O)NC[C@H](N)C(N)=O)nc1C(=O)N[C@@H](Cc1c[nH]cn1)C(=O)N[C@H](C)[C@@H](O)[C@H](C)C(=O)N[C@H](C(=O)NCCc1nc(-c2nc(C(=O)NCCCNCCCCN)cs2)cs1)[C@@H](C)O`: the result with Nucleic Acid [1] and in the experiment on Nucleic Acid [5] was Active.
With `CC[C@@H](C)C(NC(=O)[C@H](Cc1c[nH]cn1)NC(=O)c1nc([C@H](CC(N)=O)NC[C@H](N)C(N)=O)nc(N)c1C)[C@@H](O)[C@H](C)C(=O)N[C@H](C(=O)NCCc1nc(-c2nc(C(=O)NCCCNCCCCNCCCN)cs2)cs1)[C@@H](C)O` (single isomer, unassigned), the result in the experiment with Nucleic Acid [1], in the experiment with Nucleic Acid [7], with Nucleic Acid [8], with Nucleic Acid [9], in the experiment with Nucleic Acid [10] and with Nucleic Acid [11] was Active. Besides, the result with Nucleic Acid [3], with Nucleic Acid [4] and in the experiment on Nucleic Acid [5] was Active.
As to `Cc1c(N)nc([C@H](CC(N)=O)NC[C@H](N)C(N)=O)nc1C(=O)N[C@@H](Cc1c[nH]cn1)C(=O)N[C@H](CC(C)C)[C@@H](O)[C@H](C)C(=O)N[C@H](C(=O)NCCc1nc(-c2nc(C(=O)NCCCNCCCCNCCCN)cs2)cs1)[C@@H](C)O`, the result in the experiment on Nucleic Acid [1], with Nucleic Acid [7], with Nucleic Acid [8], in the experiment with Nucleic Acid [9], in the experiment on Nucleic Acid [10] and in the experiment with Nucleic Acid [11] was Active. In addition, in the experiment with Nucleic Acid [5], the result was Active.
For the compound `Cc1c(N)nc([C@H](CC(N)=O)NC[C@H](N)C(N)=O)nc1C(=O)N[C@@H](Cc1c[nH]cn1)C(=O)N[C@@H]([C@@H](O)[C@H](C)C(=O)N[C@H](C(=O)NCCc1nc(-c2nc(C(=O)NCCCNCCCCNCCCN)cs2)cs1)[C@@H](C)O)C(C)(C)C`, the outcome in the experiment on Nucleic Acid [1], in the experiment with Nucleic Acid [7], in the experiment on Nucleic Acid [8], with Nucleic Acid [9], in the experiment with Nucleic Acid [10] and in the experiment with Nucleic Acid [11] was Active. The result with Nucleic Acid [5] was Active.
In the case of `Cc1c(N)nc([C@H](CC(N)=O)NC[C@H](N)C(N)=O)nc1C(=O)N[C@@H](Cc1c[nH]cn1)C(=O)N[C@H](C)[C@@H](O)[C@H](CC(C)C)C(=O)N[C@H](C(=O)NCCc1nc(-c2nc(C(=O)NCCCNCCCCNCCCN)cs2)cs1)[C@@H](C)O`, the outcome in the experiment with Nucleic Acid [1], in the experiment with Nucleic Acid [2], in the experiment on Nucleic Acid [5] and with Nucleic Acid [6] was Active. The outcome in the experiment with Nucleic Acid [3] and with Nucleic Acid [4] was inactive.
Turning to `Cc1c(N)nc([C@H](CC(N)=O)NC[C@H](N)C(N)=O)nc1C(=O)N[C@@H](Cc1c[nH]cn1)C(=O)N[C@H](Cc1ccccc1)[C@@H](O)[C@H](C)C(=O)N[C@H](C(=O)NCCc1nc(-c2nc(C(=O)NCCCNCCCCNCCCN)cs2)cs1)[C@@H](C)O`, the result in the experiment on Nucleic Acid [1], in the experiment with Nucleic Acid [2], in the experiment on Nucleic Acid [5] and with Nucleic Acid [6] was Active. Further, the outcome with Nucleic Acid [3] and in the experiment with Nucleic Acid [4] was inactive.
With `Cc1c(N)nc([C@H](CC(N)=O)NC[C@H](N)C(N)=O)nc1C(=O)N[C@@H](Cc1c[nH]cn1)C(=O)N[C@H](CC1CCCCC1)[C@@H](O)[C@H](C)C(=O)N[C@H](C(=O)NCCc1nc(-c2nc(C(=O)NCCCNCCCCNCCCN)cs2)cs1)[C@@H](C)O`, the result in the experiment with Nucleic Acid [1], with Nucleic Acid [2], in the experiment with Nucleic Acid [5] and in the experiment on Nucleic Acid [6] was Active. Further, the result in the experiment on Nucleic Acid [3] and in the experiment with Nucleic Acid [4] was inactive.
Turning to `Cc1ccccc1C[C@@H](NC(=O)[C@H](Cc1c[nH]cn1)NC(=O)c1nc([C@H](CC(N)=O)NC[C@H](N)C(N)=O)nc(N)c1C)[C@@H](O)[C@H](C)C(=O)N[C@H](C(=O)NCCc1nc(-c2nc(C(=O)NCCCNCCCCNCCCN)cs2)cs1)[C@@H](C)O`, the outcome in the experiment with Nucleic Acid [1], in the experiment on Nucleic Acid [5] and with Nucleic Acid [6] was Active. Also, the outcome with Nucleic Acid [3] and in the experiment with Nucleic Acid [4] was inactive.
For `Cc1c(N)nc([C@H](CC(N)=O)NC[C@H](N)C(N)=O)nc1C(=O)N[C@@H](Cc1c[nH]cn1)C(=O)N[C@H](Cc1ccccc1Br)[C@@H](O)[C@H](C)C(=O)N[C@H](C(=O)NCCc1nc(-c2nc(C(=O)NCCCNCCCCNCCCN)cs2)cs1)[C@@H](C)O`, the outcome in the experiment with Nucleic Acid [1], in the experiment on Nucleic Acid [2], in the experiment on Nucleic Acid [5] and with Nucleic Acid [6] was Active. Also, the result in the experiment on Nucleic Acid [3] and with Nucleic Acid [4] was inactive.
Consider `CCCC[C@H](C(=O)N[C@H](C(=O)NCCc1nc(-c2nc(C(=O)NCCCNCCCCNCCCN)cs2)cs1)[C@@H](C)O)[C@H](O)[C@@H](C)NC(=O)[C@H](Cc1c[nH]cn1)NC(=O)c1nc([C@H](CC(N)=O)NC[C@H](N)C(N)=O)nc(N)c1C`, for which the outcome in the experiment with Nucleic Acid [1], in the experiment on Nucleic Acid [2], with Nucleic Acid [5] and in the experiment on Nucleic Acid [6] was Active. Besides, the result in the experiment with Nucleic Acid [3] and with Nucleic Acid [4] was inactive.
As for `Cc1c(N)nc([C@H](CC(N)=O)NC[C@H](N)C(N)=O)nc1C(=O)N[C@@H](Cc1c[nH]cn1)C(=O)N[C@H](CC(C)C)[C@@H](O)[C@H](CC(C)C)C(=O)N[C@H](C(=O)NCCc1nc(-c2nc(C(=O)NCCCNCCCCNCCCN)cs2)cs1)[C@@H](C)O`, the result in the experiment with Nucleic Acid [1], in the experiment with Nucleic Acid [2], in the experiment on Nucleic Acid [5] and with Nucleic Acid [6] was Active. Further, the outcome with Nucleic Acid [3] and with Nucleic Acid [4] was inactive.
